Measured values as given in ChEMBL document CHEMBL1133431, “1,3-Diarylcycloalkanopyrazoles and diphenyl hydrazides as selective inhibitors of cyclooxygenase-2” (Bioorg Med Chem Lett, 2000).

Target: Prostaglandin G/H synthase 1 (Homo sapiens, UniProt P23219)
Assay: Inhibitory activity against human prostaglandin G/H synthase 1 in platelet-rich plasma measured by the presence of thromboxane A2
Method in brief: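 Human peripheral blood drawn into heparin; platelet-rich plasma collected by centrifugation (200×g, 20 min, room temperature) and diluted 1:20 in 0.9% NaCl. Compound or vehicle preincubated 15 min at 37 °C, then stimulated with calcium ionophore A-23187 (free acid) for 15 min at 37 °C, then chilled on ice 5 min. Supernatant thromboxane B2 measured by radioimmunoassay.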

Prostaglandin G/H synthase 1, sequence (P23219 whole entry): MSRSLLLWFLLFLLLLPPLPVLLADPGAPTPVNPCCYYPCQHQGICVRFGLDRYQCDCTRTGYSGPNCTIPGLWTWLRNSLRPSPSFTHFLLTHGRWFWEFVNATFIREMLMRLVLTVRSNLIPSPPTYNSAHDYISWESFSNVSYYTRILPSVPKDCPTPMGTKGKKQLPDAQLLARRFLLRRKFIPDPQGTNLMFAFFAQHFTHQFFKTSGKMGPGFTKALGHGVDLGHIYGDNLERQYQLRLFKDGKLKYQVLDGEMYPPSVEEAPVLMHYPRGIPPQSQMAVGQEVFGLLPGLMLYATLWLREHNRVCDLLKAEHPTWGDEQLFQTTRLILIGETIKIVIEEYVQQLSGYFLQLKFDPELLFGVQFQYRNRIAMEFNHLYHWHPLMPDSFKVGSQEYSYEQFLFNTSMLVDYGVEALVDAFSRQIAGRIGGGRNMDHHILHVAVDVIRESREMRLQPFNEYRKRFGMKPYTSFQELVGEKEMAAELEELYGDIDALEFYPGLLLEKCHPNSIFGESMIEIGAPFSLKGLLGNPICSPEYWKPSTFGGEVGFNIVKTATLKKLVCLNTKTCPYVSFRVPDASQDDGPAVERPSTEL

| IC50 [µM] | Structure (SMILES) |
| --- | --- |
| > 10 | O=C(NNc1ccc(Cl)cc1)c1ccccc1 |
| > 10 | O=C(NNc1ccccc1)c1ccccc1 |
| > 10 | COc1ccc(NNC(=O)c2ccc(Cl)cc2)cc1 |
| > 10 | O=C(NNc1ccccc1)c1ccc(Cl)cc1 |
| > 10 | Clc1ccc(-c2nn(-c3ccc(Cl)cc3)c3c2CCC3)cc1 |
| > 10 | COc1ccc(-n2nc(-c3ccc(Cl)cc3)c3c2CCC(F)C3)cc1 (configuration not stated) |
| > 10 | COc1ccc(NNC(=O)c2ccccc2)cc1 |
| > 10 | COc1ccc(C(=O)NNc2ccc(Cl)cc2)cc1 |
| > 10 | CS(=O)(=O)c1ccc(-n2nc(-c3ccc(F)cc3)c3c2CCCC3)cc1 |
| > 10 | CS(=O)(=O)c1ccc(NNC(=O)c2ccc(Cl)cc2)cc1 |
| > 10 | COc1ccc(-n2nc(-c3ccc(Cl)cc3)c3c2CCCCC3)cc1 |
| > 10 | CS(=O)(=O)c1ccc(-n2nc(-c3ccc(Cl)cc3)c3c2CCCC3)cc1 |
| > 10 | CS(=O)(=O)c1ccc(NNC(=O)c2ccccc2)cc1 |
| > 10 | O=C(NNc1ccc(Cl)cc1)c1ccc(Cl)cc1 |
| > 10 | COc1ccc(C(=O)NNc2ccccc2)cc1 |
| > 10 | Clc1ccc(-c2nn(-c3ccc(Cl)cc3)c3c2CCCCC3)cc1 |
| > 10 | Cc1ccc(NNC(=O)c2ccccc2)cc1 |
| > 10 | c1ccc(-c2nn(-c3ccccc3)c3c2CCC3)cc1 |
| > 10 | COc1ccc(-n2nc(-c3ccc(Cl)cc3)c3c2CCC(NOC(C)=O)C3)cc1 (configuration not stated) |
| > 10 | COc1ccc(-n2nc(-c3ccc(Cl)cc3)c3c2CCC(N(O)C(C)=O)C3)cc1 (configuration not stated) |

| Structure (SMILES) | IC50 [µM] |
| --- | --- |
| Cc1ccc(-n2nc(-c3ccc(Cl)cc3)c3c2CCCCC3)cc1 | > 10 |
| COc1ccc(-n2nc(-c3ccc(Cl)cc3)c3c2CCC(O)C3)cc1 (configuration not stated) | > 10 |
| Cc1ccc(NNC(=O)c2ccc(Cl)cc2)cc1 | > 10 |

Target: T1, Prostaglandin G/H synthase 2 (Homo sapiens, UniProt P35354)
T1 sequence (P35354 whole entry): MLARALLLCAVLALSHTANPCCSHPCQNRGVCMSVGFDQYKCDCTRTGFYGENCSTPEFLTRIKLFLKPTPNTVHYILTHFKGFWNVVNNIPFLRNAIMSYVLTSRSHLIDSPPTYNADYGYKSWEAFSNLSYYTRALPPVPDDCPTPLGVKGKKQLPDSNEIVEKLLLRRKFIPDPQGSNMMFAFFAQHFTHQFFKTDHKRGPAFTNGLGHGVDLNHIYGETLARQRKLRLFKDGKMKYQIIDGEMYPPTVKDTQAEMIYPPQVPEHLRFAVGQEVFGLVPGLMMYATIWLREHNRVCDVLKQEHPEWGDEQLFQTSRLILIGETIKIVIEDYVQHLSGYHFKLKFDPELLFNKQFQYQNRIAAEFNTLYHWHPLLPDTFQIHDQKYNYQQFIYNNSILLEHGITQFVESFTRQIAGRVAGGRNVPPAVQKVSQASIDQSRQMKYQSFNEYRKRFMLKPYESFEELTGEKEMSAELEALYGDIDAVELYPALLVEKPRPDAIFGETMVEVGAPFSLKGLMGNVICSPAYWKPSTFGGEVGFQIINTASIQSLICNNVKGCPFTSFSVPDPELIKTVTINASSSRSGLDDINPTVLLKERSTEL
Assay: Inhibitory activity against human prostaglandin G/H synthase 2 in ECV-304 cells measured by the presence of PGE-2
Type: cell-based

| IC50 [µM] | Structure (SMILES) |
| --- | --- |
| 0.53 | O=C(NNc1ccc(Cl)cc1)c1ccccc1 |
| 10 | O=C(NNc1ccccc1)c1ccccc1 |
| 0.13 | COc1ccc(NNC(=O)c2ccc(Cl)cc2)cc1 |
| 0.33 | O=C(NNc1ccccc1)c1ccc(Cl)cc1 |
| > 10 | Clc1ccc(-c2nn(-c3ccc(Cl)cc3)c3c2CCC3)cc1 |
| 0.18 | COc1ccc(NNC(=O)c2ccccc2)cc1 |
| 0.47 | COc1ccc(C(=O)NNc2ccc(Cl)cc2)cc1 |
| > 10 | CS(=O)(=O)c1ccc(-n2nc(-c3ccc(F)cc3)c3c2CCCC3)cc1 |
| > 10 | CS(=O)(=O)c1ccc(NNC(=O)c2ccc(Cl)cc2)cc1 |
| > 10 | CS(=O)(=O)c1ccc(-n2nc(-c3ccc(Cl)cc3)c3c2CCCC3)cc1 |
| > 10 | CS(=O)(=O)c1ccc(NNC(=O)c2ccccc2)cc1 |
| 0.34 | O=C(NNc1ccc(Cl)cc1)c1ccc(Cl)cc1 |
| > 10 | COc1ccc(C(=O)NNc2ccccc2)cc1 |
| 0.33 | Cc1ccc(NNC(=O)c2ccccc2)cc1 |
| > 10 | COc1ccc(-n2nc(-c3ccc(Cl)cc3)c3c2CCC(NOC(C)=O)C3)cc1 (configuration not stated) |
| > 10 | CS(=O)(=O)c1ccc(-n2nc(-c3ccc(Cl)cc3)c3c2CCCCC3)cc1 |
| 2.4 | COc1ccc(-n2nc(-c3ccc(Cl)cc3)c3c2CCC(N(O)C(C)=O)C3)cc1 (configuration not stated) |

| Structure (SMILES) | IC50 [µM] |
| --- | --- |
| COc1ccc(-n2nc(-c3ccc(Cl)cc3)c3c2CCC(O)C3)cc1 (configuration not stated) | 0.46 |
| Cc1ccc(NNC(=O)c2ccc(Cl)cc2)cc1 | 0.01 |
